pPAFAH FP inh – inhibitors of human plasma PAF acetylhydrolase (pPAFAH) | hit rate 1.5% among 330,000 | Q13093 | recombinant pPAFAH, FP-rhodamine probe fluorescence polarization | inhibition, % at 3.39 µM | AID 463082;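 active = inhibition above the mean inhibition across the screen plus 3 SD, cut at about 25% in these data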;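 note: inhibitors block binding of the rhodamine activity-based probe so polarization drops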
PAFAH1B3 inh – blocks human PAF acetylhydrolase 1B catalytic subunit 3; hit rate 0.28% among 340,000; inhibition, % at 3.39 µM; recombinant PAFAH1B3, FP-rhodamine probe, fluorescence polarization;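 active = inhibition above the screen-wide average of all tested compounds plus 3 SD, cut at about 25% in these data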
Target sequence (Q15102 whole entry, looked up): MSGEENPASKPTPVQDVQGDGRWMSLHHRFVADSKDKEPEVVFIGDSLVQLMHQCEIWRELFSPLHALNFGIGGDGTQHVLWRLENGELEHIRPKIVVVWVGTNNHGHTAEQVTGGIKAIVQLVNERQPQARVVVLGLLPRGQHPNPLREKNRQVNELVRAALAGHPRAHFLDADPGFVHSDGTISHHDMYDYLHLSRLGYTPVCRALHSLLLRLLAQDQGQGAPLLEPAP
mABHD4 FP – ABHD4 (mouse) inhibition, primary FP screen | purified mABHD4, FP-Rh probe fluorescence polarization | inhibition, % at 8.92 µM | hit rate 0.54% among 370,000;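 active = inhibition exceeding the mean over every tested compound plus 3 SD, cut at about 30% in these data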
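Assay system: wild-type mouse ABHD4 protein; compound: single nominal dose of 8.92 µM, 0.89% DMSO final; schedule: 45 min + 60 min at 25 °C; measured by: FP readout, ex 525 nm / em 598 nm; evaluation: % inhibition of FP-Rh probe binding versus controls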
HTRA1 inh – inhibitors of human serine peptidase HTRA1 | Q92743 | AID 504803 | recombinant HTRA1, FP-rhodamine activity-based probe, fluorescence polarization | inhibition, % at 5.96 µM | hit rate 0.5% among 340,000; in the data active = inhibition above about 36%
PAFAH2 inh – PAFAH2 (human) inhibition; hit rate 0.99% among 340,000; Q99487; inhibition, % at 3.39 µM; recombinant PAFAH2, FP-rhodamine activity probe, fluorescence polarization; AID 492956;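 active = inhibition above the mean over all tested compounds plus 3 SD, cut at about 30% in these data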;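 note: inhibitors block probe labeling of enzyme so polarization drops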
PAFAH1B2 FP inh – PAFAH1B2 (human) inhibition | P68402 | recombinant PAFAH1B2, FP-rhodamine activity probe, fluorescence polarization | inhibition, % at 3.39 µM | hit rate 1.2% among 340,000;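 active = inhibition above the mean of all tested compounds plus 3 SD, cut at about 24% in these data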
Target sequence (P68402 whole entry, looked up): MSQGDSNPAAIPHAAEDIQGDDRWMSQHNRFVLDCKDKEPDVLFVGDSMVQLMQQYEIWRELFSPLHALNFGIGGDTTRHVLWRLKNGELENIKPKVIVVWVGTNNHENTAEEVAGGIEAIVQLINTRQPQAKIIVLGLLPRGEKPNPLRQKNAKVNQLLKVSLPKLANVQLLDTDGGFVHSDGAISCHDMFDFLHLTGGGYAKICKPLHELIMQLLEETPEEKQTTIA
HTRA1 inh conf – HTRA1 (human) inhibition, confirmation | shares compounds with HTRA1 inh | recombinant HTRA1, FP-rhodamine activity-based probe, fluorescence polarization | inhibition, % at 5.96 µM | hit rate 66% among 1,600 | AID 540248;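 active = mean inhibition over three repeats above a set limit taken from the earlier primary screen, cut at about 37% in these data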;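 note: inhibitors block probe binding so polarization drops and inhibition rises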
Numbers stand for hits; – = inactive; · = no result shown; + = active, no number. Most compounds without a hit are left out; they make up all but 2.8% or so of the library.

SMILES | pPAFAH FP inh | PAFAH1B3 inh | mABHD4 FP | HTRA1 inh | PAFAH2 inh | PAFAH1B2 FP inh | HTRA1 inh conf
CC(C)C(=O)OCC(=O)Nc1ccc(N=Nc2ccccc2)cc1 | – | – | – | 39 | – | – | 49
Cc1nn(-c2ccccc2)c2nc(N)c(C#N)c(-c3ccc(O)c(O)c3)c12 | 31 | 32 | – | 74 | – | – | 76
O=C(C1CCCN1S(=O)(=O)c1ccc([N+](=O)[O-])cc1)N1CCc2ccccc2C1 (stereo unspecified) | · | · | – | · | · | · | ·
CC[C@H](CCCc1ccc(F)cc1)CN(Cc1ccc(OC)cc1)S(=O)(=O)c1ccc(C)cc1 | · | · | – | · | · | · | ·
CC1(C)CC2CC(C)(CN2C(=O)COC(=O)c2cc(Cl)cc(Cl)c2N)C1 (stereo unspecified) | – | – | – | – | – | – | ·
CC(=O)C1=C(O)C(=O)N(c2cc(C(C)(C)C)on2)C1c1ccc(C(C)C)cc1 (stereo unspecified) | – | – | · | – | – | – | ·
CCOc1ccc(NS(=O)(=O)N(C)C)cc1 | – | – | – | – | – | – | ·
O=C1c2ccccc2C(=O)N1OCCCN1C(=O)c2ccccc2S1(=O)=O | · | – | – | – | – | – | ·
Cc1[nH]cnc1/C=N\NC(=O)c1cccc(S(=O)(=O)N(C)C)c1 | · | · | – | · | · | · | ·
COC(=O)c1ccc2c(c1O)C(=O)c1ccccc1C2=O | – | – | – | – | – | – | ·
CN(/N=C/c1ccc(O)cc1O)c1ncc(C(F)(F)F)cc1Cl | – | – | – | 56.4 | – | – | 88.9
CCCC(=O)NC(c1ccc(OC)c(OC)c1)c1cc(Cl)c2cccnc2c1O (stereo unspecified) | – | – | – | 46 | – | – | 66
CCCC(=O)NC(c1ccccc1Cl)c1ccc2cccnc2c1O (stereo unspecified) | – | – | – | 38 | – | – | 40
O=C1CC(Nc2ccc(N3CCOCC3)cc2)C(=O)N1Cc1ccccc1 (stereo unspecified) | 34 | – | 49 | 49 | – | – | –
Cc1nnc(-c2ccccc2)c(=O)n1/N=C/c1c(O)ccc2ccccc12 | – | – | – | 37 | – | – | –
COc1ccc(C)cc1Nc1nc(-c2c[nH]c3ccccc23)cs1 | – | – | – | 43 | – | – | –
FC(F)(F)c1cnc(NNC(=S)Nc2ccccc2Cl)c(Cl)c1 | – | – | – | 43 | – | – | –
CC(CS(=O)(=O)c1ccc2c(c1)NC(=O)CS2)C(=O)NCc1ccccc1Cl (stereo unspecified) | – | – | – | – | – | – | ·
Nc1ccccc1-c1ccccc1N | – | – | – | – | – | – | ·
CN1CCCN(C(=O)CSc2nnc(-c3cccnc3)n2C2CCCCC2)CC1 | · | · | – | · | · | · | ·
CCN(Cc1cn(CC2CCCCC2)nn1)S(=O)(=O)c1ccccc1Br | · | · | – | · | · | · | ·
Cc1ccc(-c2cc3c(nn2)-c2ccccc2C3=O)cc1 | – | – | – | – | – | – | ·
N#Cc1c(-c2ccccc2)c(C#N)c2nc3ccccc3n2c1N | – | – | – | – | – | – | ·
COc1ccc(CNS(=O)(=O)/C=C/c2cc(C)ccc2CNC(=O)OC(C)(C)C)cc1 | · | · | – | · | · | · | ·
COc1ccc(C2CC(c3ccccc3)=NN2c2ccc(S(N)(=O)=O)cc2)cc1OC (stereo unspecified) | – | – | – | – | – | – | ·
SMILES | pPAFAH FP inh | PAFAH1B3 inh | mABHD4 FP | HTRA1 inh | PAFAH2 inh | PAFAH1B2 FP inh | HTRA1 inh conf
Oc1ccc(N=Cc2ccc(O)c(O)c2)cc1 | 34 | 34 | · | 57 | – | – | 52
CCOC(=O)C1CCCN(C(=O)c2ccc(C(=O)c3ccccc3)cc2)C1 (stereo unspecified) | – | – | – | – | – | – | ·
CCC(=O)NC(c1ccc(C)cc1)c1cc([N+](=O)[O-])c2cccnc2c1O (stereo unspecified) | 32 | – | – | 38 | – | – | 71
CC(=O)NC(c1ccccc1)c1cc(Cl)c2cccnc2c1O (stereo unspecified) | – | – | – | 70 | – | – | 72
O=C(Nc1ccc(Oc2ccccc2)cc1)C1CCN(c2nnc(-n3cccc3)s2)CC1 | · | · | – | · | · | · | ·
Cn1[nH]cc(C=NC(N)=O)c1=O | · | – | – | 47 | – | – | –

Bioassay records (PubChem)
